The source made the active and inactive calls. The calls are words filed in the database; no cut-off is given here.
Key:
[1] = biological target: Dipeptidyl peptidase 4 (Homo sapiens) (UniProt P27487); test: Inhibition of DPP4 upto 10 uM
Rattus norvegicus [2] = test: Hypoglycemic activity in fasted Lewis rat at 2 mg/kg, iv administered 30 mins prior to glucose stimulation measured after 120 mins by glucose tolerance test; assay type: functional, organism-based; design: dose 2 mg/kg
Procedure, shortened: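 Lewis rats fasted 6 h received drug iv at −30 min (2mg/kg), then glucose 2g/kg ip at 0 min; blood glucose followed 120 min. AUC IPGTT by trapezoidal rule, SEM (n=5); drug versus vehicle compared by Student's t test.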

Rattus norvegicus [3] = test: Toxicity in Lewis rat assessed as tonic seizure at 2 mg/kg; assay type: organism-based; design: dose 2 mg/kg; conditions: in vivo

Chain of Dipeptidyl peptidase 4 (Homo sapiens) (P27487 whole entry, looked up): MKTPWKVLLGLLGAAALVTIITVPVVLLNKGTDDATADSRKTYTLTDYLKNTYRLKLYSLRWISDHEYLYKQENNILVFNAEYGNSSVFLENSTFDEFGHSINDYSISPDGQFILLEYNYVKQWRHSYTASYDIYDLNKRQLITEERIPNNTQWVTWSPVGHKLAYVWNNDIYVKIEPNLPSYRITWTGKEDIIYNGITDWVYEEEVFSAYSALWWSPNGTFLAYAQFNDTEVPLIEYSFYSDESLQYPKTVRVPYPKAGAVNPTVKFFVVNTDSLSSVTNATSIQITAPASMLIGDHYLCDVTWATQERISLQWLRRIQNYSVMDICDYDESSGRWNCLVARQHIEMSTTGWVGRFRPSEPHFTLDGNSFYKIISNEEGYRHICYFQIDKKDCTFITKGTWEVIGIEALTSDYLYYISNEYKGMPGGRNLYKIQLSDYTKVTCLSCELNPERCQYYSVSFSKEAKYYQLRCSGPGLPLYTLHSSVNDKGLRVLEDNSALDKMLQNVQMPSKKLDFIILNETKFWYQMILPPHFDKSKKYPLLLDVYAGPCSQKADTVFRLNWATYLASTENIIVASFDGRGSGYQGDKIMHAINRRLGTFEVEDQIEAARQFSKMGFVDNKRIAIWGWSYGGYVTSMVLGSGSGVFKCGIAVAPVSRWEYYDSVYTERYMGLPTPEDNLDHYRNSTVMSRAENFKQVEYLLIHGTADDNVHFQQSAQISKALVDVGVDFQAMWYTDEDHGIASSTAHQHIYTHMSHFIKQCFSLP

Row | Activity [1] | SMILES | Activity (Rattus norvegicus [2]) | Activity (Rattus norvegicus [3])
1 | inactive | COc1ccc(C2CC(OCC(C)C)=CC(=O)N2)cc1OC (stereo not drawn) | Active | Non-toxic
2 | – | COC1=CC(=O)N2CCc3cc(OC)c(OC)cc3C2C1 (stereo not drawn) | Active | –
3 | – | COc1cc2c(cc1OC)C1CC(OCC(C)C)=CC(=O)N1CC2 (stereo not drawn) | Active | –
4 | – | COc1ccc(C2CC(=O)CC(=O)N2)cc1OC (stereo not drawn) | inactive | –
5 | – | COc1cc2c(cc1OC)C1CC(=O)C(CC(C)C)CN1CC2 (stereo not drawn) [TETRABENAZINE] | – | Toxic
6 | – | COC1=CC(=O)OC(c2ccc(OC)c(OC)c2)C1 (stereo not drawn) | inactive | –
7 | – | COc1ccc(C2CC(O)C(CC(C)C)CN2)cc1OC (stereo not drawn) | Active | –
8 | – | COc1ccc(C2CC(OCC(C)C)=CC(=O)O2)cc1OC (stereo not drawn) | inactive | –
9 | – | COc1cc2c(cc1OC)[C@@H]1C[C@H](O)[C@@H](CC(C)C)CN1CC2 | Active | Toxic
10 | – | COc1ccc(-c2cc(OCC(C)C)cc(=O)[nH]2)cc1OC | inactive | –
